From PubChem BioAssay
A selection: hits, their analogues and other compounds. The true share with any hit is near 3.2%.
TRPN1 ag – zebrafish TRPN1 (NompC) channel agonism | actives 0.18% (n = 220,000) | HEK293 zebrafish TRPN1-YFP, Fluo-8 calcium fluorescence; 100% = response to 87 µM carbachol | activation, % at 3 µM;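 active means activation above its plate's cutoff, the mean activation of test wells on that plate plus 3 SD, cut at about 19% in these data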;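 further: 0% = DMSO alone and 100% = 87 µM carbachol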
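Material: zebrafish TRPN1-YFP in HEK293 cells. Doses: one dose of 3 µM, 0.3% DMSO. Incubation: dye 1 h 37 °C plus 30 min RT. Measured by: intracellular calcium fluorescence with Fluo-8.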
CHO parental Ca – counter-screen: ATP calcium response change in parental CHO cells; parental CHO-K1, ATP-induced calcium, Fluo-8 fluorescence; inhibition, % at 5.6 µM; actives 0.63% (n = 330,000);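 active means inhibition above that plate's mean sample inhibition plus 3 SD, cut at about 26% in these data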;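 further: 0% = ATP-challenged DMSO wells and 100% = DMSO wells without ATP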
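material = parental CHO cells | also added = ATP as calcium-mobilizing challenge | dosing = single point at 5.6 µM | detection = intracellular calcium via Fluo-8 no-wash fluorescent dye | read-out = % inhibition | benchmarks = low control ATP plus DMSO, high control DMSO only | repeats = one well per compound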
GPR7 antag – blocks human GPR7 receptor signaling; P48145; GPR7-expressing cells, fluorescence antagonist assay; inhibition, % at 4.4 µM; actives 1.1% (n = 290,000); in the data active means inhibition above about 16%, passing the limit was not always enough;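 further: cells stimulated with the agonist NPW; 0% = agonist with vehicle and 100% = vehicle without agonist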
TRPML3 agonist – human mucolipin-3 channel agonism | activation, % at 3 µM | Q8TDD5 | AID 1448 | actives 0.29% (n = 220,000) | HEK293 TRPML3-YFP, Fluo-8 calcium fluorescence; 100% = the carbachol control signal;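 active means activation above its plate's cutoff, the mean activation of the plate's test wells plus 3 SD, cut at about 12% in these data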;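 further: 0% = DMSO only wells and 100% = carbachol wells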
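Test system – HEK293 line with stable expression of human TRPML3-YFP channel · Control set – carbachol 87 µM final as high control (100%), DMSO as low control (0%) · Signal – Fluo-8 calcium dye fluorescence, ex 470-495, em 515-575 nm · Incubation – 1-h 37 °C dye load, 5-s basal, 120-s post-compound reads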
OX1R antag-1 – blocks the human orexin 1 receptor. actives 0.43% (n = 330,000). inhibition, % at 5 µM. CHO/OX1R cells, Fluo-8 calcium fluorescence, orexin A. O43613;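 active means inhibition above its plate's threshold, mean inhibition of all tested compounds on the plate plus 3 SD, cut at about 37% in these data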;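 further: 0% = orexin A challenge wells and 100% = SB-334867-A antagonist wells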
Target sequence (O43613 whole entry, looked up): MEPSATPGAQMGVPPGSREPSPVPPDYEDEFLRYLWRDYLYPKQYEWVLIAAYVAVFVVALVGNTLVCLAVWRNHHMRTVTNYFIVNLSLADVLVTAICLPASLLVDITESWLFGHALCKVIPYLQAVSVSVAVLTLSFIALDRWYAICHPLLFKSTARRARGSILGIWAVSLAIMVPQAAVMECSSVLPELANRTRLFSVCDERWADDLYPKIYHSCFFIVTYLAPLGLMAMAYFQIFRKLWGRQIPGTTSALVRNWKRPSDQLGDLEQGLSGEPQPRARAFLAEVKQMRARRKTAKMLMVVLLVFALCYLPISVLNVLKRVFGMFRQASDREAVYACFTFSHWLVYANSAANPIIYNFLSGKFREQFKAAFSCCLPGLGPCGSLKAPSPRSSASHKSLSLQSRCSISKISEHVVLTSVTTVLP
OX1R antag-2 – blocks the human orexin 1 receptor; O43613; OX1R-expressing cells, FRET antagonist read-out; inhibition, % at 6.6 µM; actives 1.8% (n = 330,000); in the data active means inhibition mostly above about 38%, no sharp cut-off; inactive means mostly below about 40%;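 further: 0% = agonist challenge alone and 100% = reference antagonist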
* marks the source's active call; other numbers are inactive results; nt = not tested or not shown.

SMILES | TRPN1 ag | CHO parental Ca | GPR7 antag | TRPML3 agonist | OX1R antag-1 | OX1R antag-2
O=C(CCNC(=O)c1ccc([N+](=O)[O-])cc1)Nc1ccc(F)cc1 | nt | -5 | 9 | nt | -13 | 31
Cc1onc(-c2ccccc2)c1NC(=O)Nc1c(-c2ccccc2)noc1C | -2 | -24 | 11 | 0 | -23 | 51*
c1cc(-c2cc3cc4c(cc3cn2)OCO4)cs1 | nt | -1 | nt | nt | 20 | 70*
CCCCCC(=O)N/N=C/c1ccc([N+](=O)[O-])o1 | 0 | -6 | 4 | 1 | 6 | 36*
NS(=O)(=O)c1ccc(CCNC(=O)c2ccc3c(c2)N(Cc2ccccc2)CCS3)cc1 | nt | -7 | -5 | nt | -6 | 70*
Cc1ccccc1OCC(=O)NC(=S)Nc1ccccc1N1CCN(S(C)(=O)=O)CC1 | nt | -23 | -13 | nt | -27 | 24
O=[N+]([O-])c1ccc(Sc2ccccc2)nc1 | 0 | -3 | -2 | 0 | -2 | 43
Cc1ccc(NC(=O)NC2CC(=O)N(c3ccc4c(c3)OCCO4)C2)c(C)c1 (centres undefined) | nt | -11 | nt | nt | -6 | 17
CCOc1ccc(-c2nnc(NC(=O)Cc3cc(OC)c(OC)c(OC)c3)o2)cc1 | nt | -15 | -2 | nt | -25 | 1
CCn1c(SCC(=O)NC2=NCCS2)nnc1C(C)NC(=O)c1ccccc1Br (centres undefined) | nt | 2 | -2 | nt | -2 | 8
CCOC(=O)c1oc2cccc(O)c2c1C | -1 | -5 | -6 | 0 | -14 | 39*
Cc1cc(C)c2cc(C#N)c(NCCOC(=O)c3ccccc3C)nc2c1 | 1 | -42 | -17 | 0 | 0 | 36*
Cc1c(C(=O)OCC(=O)Nc2ccc(S(N)(=O)=O)cc2)oc2c1ccc1ccccc12 | -1 | 41* | 18 | 0 | 4 | 22
CC(C)CC(NC(N)=O)C(=O)NCc1ccccc1Cl (centres undefined) | 0 | -21 | -12 | 0 | -30 | 2
O=C(Oc1ccc(C(=S)N2CCOCC2)cc1)c1cccc(Cl)c1 | nt | -9 | 14 | nt | -8 | 5
O=C(CS(=O)c1ccc(Br)cc1)N1CCOCC1 (centres undefined) | nt | -3 | -3 | nt | -15 | 2
O=C(NC1CC1)C1CCN(c2ncnc3c2sc2cccc(F)c23)CC1 | 0 | -12 | 4 | 0 | -11 | 68*
CC(CC(=O)Nc1ccc(C(N)=O)cc1)c1ccccc1 (centres undefined) | 1 | -6 | -3 | 1 | -7 | 7
O=C(Nc1nccs1)c1ccc([N+](=O)[O-])cc1 | -2 | -8 | 1 | 0 | -11 | 42*
CCC(=O)Nc1ccc(NC(=O)CSc2nnc(-c3ccco3)n2CC)cc1 | nt | -3 | -4 | nt | -7 | 4
O=C(NCCc1ccccc1)C(c1cccs1)N(C(=O)CCl)c1ccc(Cl)cc1 (centres undefined) | -1 | -15 | 23* | -1 | -21 | 39
O=C(Nc1ccccc1C(=O)O)c1cc(S(=O)(=O)N2CCOCC2)c(Br)s1 | nt | -3 | -6 | nt | -13 | 27
CCN1/C(=C\C=C2\C(=O)N(C)C(=S)N2C)Sc2ccccc21 | -1 | 3 | 1 | 1 | -10 | 4
CC(=O)Nc1ccc(NC(=O)C(NS(=O)(=O)c2cccc3nsnc23)C(C)C)cc1 (centres undefined) | nt | -12 | -4 | nt | -25 | 56*
O=C(Nc1ccc(Cl)cc1)N1CCCN(c2ccc(C(F)(F)F)cc2[N+](=O)[O-])CC1 | 4 | 35 | -14 | 3 | 57* | 16
SMILES | TRPN1 ag | CHO parental Ca | GPR7 antag | TRPML3 agonist | OX1R antag-1 | OX1R antag-2
COc1ccc(S(=O)(=O)Nc2cccc(S(=O)(=O)N3CCCCC3)c2)cc1 | nt | -26 | nt | nt | -5 | 50*
Cc1cc(Cl)ccc1NC(=O)CSc1nnc(-c2ccncc2)n1Cc1ccco1 | 0 | -24 | 0 | 0 | -5 | 6
CCCN1C(=O)/C(=C\C=C2/C=CN(CC)c3ccccc32)SC1=S | -1 | -5 | 21* | 0 | 1 | 26
CCCOc1ccc(Br)cc1CSC(=N)N | 2 | 14 | 54* | 2 | 0 | 12
CCN1CCc2c(sc(NC(=O)c3ccc(S(=O)(=O)N4CCCCCC4)cc3)c2C(=O)NC)C1 | nt | -15 | -3 | nt | -13 | 5
COc1ccccc1CNC(=O)CSc1nnc2c(n1)[nH]c1ccc(F)cc12 | nt | 4 | -3 | nt | 6 | 9
Cc1ccc(S(=O)(=O)n2nc(C)c(Br)c2C)c(C)c1C | 0 | 38 | -12 | 1 | 52* | 47
CCOc1cc(C(=O)NCCCn2ccnc2)cc(OCC)c1OCC | 2 | -12 | -1 | 1 | -37 | 13
C=CCn1c(NC(=O)c2ccccc2Cl)c(C#N)c2nc3ccccc3nc21 | 3 | 8 | 1 | 1 | -3 | 69*
Cc1cccc(-c2cc3nc(C)cc(N4CC(C)CC(C)C4)n3n2)c1 (centres undefined) | 0 | -32 | -7 | 1 | -28 | -12
O=C(Nc1ccc(Br)cc1)NC1CCCCCCC1 | nt | 40* | 2 | nt | 19 | 27
O=c1c2ccc([N+](=O)[O-])cc2ncn1CCOc1cccc(Br)c1 | 1 | 3 | -3 | 0 | -22 | 17
CNc1nc(N)c(C(=O)C23CC4CC(CC(C4)C2)C3)s1 | 0 | -8 | -6 | 1 | 0 | 12
O=C(NC1CC1)c1sc2cc([N+](=O)[O-])ccc2c1Cl | 1 | 1 | -8 | 0 | -4 | 69*
COc1ccc2[nH]c3c(c2c1)CCN1C(=O)C(CC(=O)NC/C=C(\C)CCC=C(C)C)C[C@H](C(=O)N2CCCCC2)[C@@]31C (some centres undefined) | nt | -42 | nt | nt | 51* | 14
O=[N+]([O-])c1cc(Br)c(O)c(C=Nc2ccc(N3CCOCC3)cc2)c1 | 0 | -16 | -10 | 0 | -14 | 66*
O=C(/C=C/c1ccc([N+](=O)[O-])cc1)NCc1cccs1 | -2 | -4 | 13 | 0 | -2 | 56
CCc1oc(C(=O)OC)cc1CSC(=N)N | 2 | 7 | -1 | 0 | -8 | 21
Cc1ccc(S(=O)(=O)N2CCOC2CNC(=O)C(=O)NCCN(C)C)cc1 (centres undefined) | nt | 5 | -7 | nt | 2 | -4
COc1ccc(-c2cn3cc(C(=O)NN)ccc3n2)cc1 | 1 | 54* | -21 | 0 | 57* | 27
COCCCN1C(=O)c2ccc(C(=O)NCc3ccccn3)cc2C1=O | nt | 3 | -10 | nt | 6 | 39*
COc1ccc2ccc(=O)oc2c1CC(=O)C(C)C | nt | -8 | nt | nt | 2 | 3
Nc1ccc2c3c(cccc13)CC2 | 42* | 60* | 1 | 20* | 71* | 13
O=C(COC(=O)c1cc(=O)[nH]c(=O)[nH]1)Nc1ccccc1F | nt | -2 | nt | nt | 2 | 2
CSc1ccc(S(=O)(=O)NCC(=O)OC(C)C(=O)NCc2ccccc2)cc1[N+](=O)[O-] (centres undefined) | nt | 9 | nt | nt | -20 | 67*
CCN(CC)C(=O)Cn1cc(C(=O)C(=O)NCCc2c[nH]c3ccccc23)c2ccccc21 | nt | -6 | 0 | nt | 6 | 46*
